Measured values as given in ChEMBL document CHEMBL1155808, “Antitumor activity of bis-indole derivatives” (J Med Chem, 2008).
Counter-ions that a name gives are not always drawn. The source made the active and inactive calls. No cut-off for these calls is given here.

Key:
[1] = Cytotoxicity against human breast cancer cells; type: functional; conditions: Cancer cell lines; for CC50: read-out: pLC50 (the source's name) (converted); for TGI: read-out: pTGI (converted)
Method in brief: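 MTT cytotoxicity assay in breast cancer cell lines; proliferation expressed as percent growth inhibition relative to vehicle-treated control cells; IC50 reported.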

[2] = Cytotoxicity against human prostate cancer cells; type: functional; conditions: Cancer cell lines; for CC50: read-out: pLC50 (the source's name) (converted); for TGI: read-out: pTGI (converted)
Method in brief: (§1)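 NCI 60-cell-line human tumour screen, with subpanels for leukemia, melanoma, lung, colon, kidney, ovary, breast, prostate and CNS. Compounds were dissolved in DMSO and tested at five ten-fold dilutions, highest 10^-4 M (10^-3 M for some). Endpoints were GI50, TGI and LC50, reported as negative log molar. Some compounds were assayed once, others two or three times.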

[3] = Cytotoxicity against human Non-small cell lung carcinoma cells; type: functional; conditions: for CC50: read-out: pLC50 (the source's name) (converted); for TGI: read-out: pTGI (converted); method in brief: as §1
[4] = Inhibition of plasma membrane electron transport pathway in human HL60 cells by WST1 reduction assay; type: cell-based; conditions: HL-60
Method in brief: (§2)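 Cells at 10^5 per well in 0.1 ml pretreated 30 min with compound in DMSO (<0.1% final), then WST-1/mPMS added (final 500 µM and 20 µM); WST-1 reduction followed in real time at 450 nm; averages ± S.E.M. of four independent experiments.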

HEL = assay: Antiproliferative activity against human HEL cells after 48 hrs by MTT assay; type: functional, cell-based
Mo7e = assay: Antiproliferative activity against human Mo7e cells after 48 hrs by MTT assay; type: functional, cell-based
B1647 = assay: Antiproliferative activity against human B1647 cells after 48 hrs by MTT assay; type: functional, cell-based
[5] = Cytotoxicity against human melanoma cells; type: functional; conditions: Melanoma cell; for CC50: read-out: pLC50 (the source's name) (converted); for TGI: read-out: pTGI (converted)
[6] = Inhibition of plasma membrane electron transport pathway in mitochondrial gene-knockout human HL60p'0 cells by WST1 reduction assay; method in brief: as §2
[7] = Cytotoxicity against human renal cancer cells; type: functional; conditions: Cancer cell lines; for CC50: read-out: pLC50 (the source's name) (converted); for TGI: read-out: pTGI (converted); method in brief: as §1
[8] = Cytotoxicity against human colon cancer cells; type: functional; conditions: Cancer cell lines; for CC50: read-out: pLC50 (the source's name) (converted); for TGI: read-out: pTGI (converted); method in brief: as §1
[9] = Cytotoxicity against human ovarian cancer cells; type: functional; conditions: Cancer cell lines; for CC50: read-out: pLC50 (the source's name) (converted); for TGI: read-out: pTGI (converted)
[10] = Cytotoxicity against human leukemia cells; type: functional; conditions: Leukemia cell; for CC50: read-out: pLC50 (the source's name) (converted); for TGI: read-out: pTGI (converted); method in brief: as §1
[11] = Cytotoxicity against human central nervous system cancer cells; type: functional; conditions: Cancer cell lines; for CC50: read-out: pLC50 (the source's name) (converted); for TGI: read-out: pTGI (converted); method in brief: as §1
[12] = Inhibition of plasma membrane electron transport pathway in human HL60 cells at 200 uM by WST1 reduction assay; type: cell-based; conditions: HL-60

Compound | GI50 [1] | TGI [1] | GI50 [2] | GI50 [3] | TGI [3] | IC50 [4] | Activity (HEL) | Activity (Mo7e) | Activity (B1647) | GI50 [5] | CC50 [5] | TGI [5] | IC50 [6] | GI50 [7] | CC50 [7] | GI50 [8] | GI50 [9] | GI50 [10] | GI50 [11] | TGI [11] | other results
O=C1Nc2cc(Cl)ccc2/C1=C\c1cccc(/C=C2/C(=O)Nc3cc(Cl)ccc32)n1 | 2.29 µM | 13.5 µM | 3.39 µM | 3.72 µM | 14.8 µM | > 117 µM | Active | Active | Active | 1.78 µM | 21.4 µM | 6.17 µM | > 117 µM | 1.07 µM | 20 µM | 1.74 µM | 3.02 µM | 1.45 µM | 2.24 µM | 7.76 µM | CC50 [1]: 52.5 µM; CC50 [2]: 70.8 µM; TGI [2]: 40.7 µM; CC50 [3]: 57.5 µM; TGI [7]: 3.31 µM; CC50 [8]: 25.1 µM; TGI [8]: 4.9 µM; CC50 [9]: 63.1 µM; TGI [9]: 19.5 µM; CC50 [10]: 95.5 µM; TGI [10]: 8.13 µM; CC50 [11]: 36.3 µM
CC[C@]1(O)C[C@H]2CN(CCc3c([nH]c4ccccc34)[C@@](C(=O)OC)(c3cc4c(cc3OC)N(C=O)[C@H]3[C@@](O)(C(=O)OC)[C@H](OC(C)=O)[C@]5(CC)C=CCN6CC[C@]43[C@@H]65)C2)C1 [VINCRISTINE SULFATE] | 0.316 µM | – | 0.126 µM | 0.251 µM | – | – | – | – | – | 0.158 µM | – | – | – | 0.316 µM | 251 µM | 0.1 µM | 0.316 µM | 0.1 µM | 0.126 µM | – | CC50 [1]: 316 µM; CC50 [2]: 316 µM; CC50 [8]: 79.4 µM; CC50 [9]: 316 µM; CC50 [10]: 631 µM; CC50 [11]: 200 µM
CC(=O)n1c(=O)/c(=C/c2c[nH]c3ccccc23)n(C(C)=O)c(=O)/c1=C/c1c[nH]c2ccccc12 | 66.1 µM | – | – | 85.1 µM | – | > 117 µM | Active | Active | Active | 87.1 µM | – | – | > 117 µM | 29.5 µM | – | – | 79.4 µM | 93.3 µM | 75.9 µM | – | Activity [12]: inactive
COc1ccc2[nH]cc(/C=c3\[nH]c(=O)/c(=C/c4c[nH]c5ccc(OC)cc45)[nH]c3=O)c2c1 | 79.4 µM | – | – | – | – | – | – | – | – | 72.4 µM | – | – | – | – | – | – | 89.1 µM | – | – | – | –
O=C1Nc2ccc(F)cc2/C1=C\c1cccc(/C=C2/C(=O)Nc3ccc(F)cc32)n1 | 2.95 µM | 14.5 µM | 3.47 µM | 7.24 µM | 26.3 µM | > 117 µM | Active | Active | Active | 2.04 µM | 36.3 µM | 4.9 µM | > 117 µM | 4.17 µM | 51.3 µM | 2.14 µM | 4.17 µM | 1.17 µM | 3.8 µM | 11.5 µM | CC50 [1]: 50.1 µM; CC50 [2]: 74.1 µM; TGI [2]: 12.3 µM; CC50 [3]: 79.4 µM; TGI [7]: 12.9 µM; CC50 [8]: 39.8 µM; TGI [8]: 5.37 µM; CC50 [9]: 81.3 µM; TGI [10]: 7.76 µM; CC50 [11]: 53.7 µM
O=C1Nc2ccc(Br)cc2/C1=C\c1cccc(/C=C2/C(=O)Nc3ccc(Br)cc32)n1 | 6.17 µM | 18.2 µM | 6.46 µM | 11 µM | 28.2 µM | – | – | – | – | 10 µM | 52.5 µM | 23.4 µM | – | 7.94 µM | 51.3 µM | 10.5 µM | 9.77 µM | – | 3.72 µM | 14.1 µM | CC50 [1]: 53.7 µM; CC50 [2]: 55 µM; TGI [2]: 20.9 µM; CC50 [3]: 63.1 µM; TGI [7]: 21.9 µM; CC50 [8]: 52.5 µM; TGI [8]: 24.5 µM; CC50 [9]: 58.9 µM; TGI [9]: 25.7 µM; CC50 [11]: 40.7 µM
O=C(O)CCC(=O)c1ccc2c(c1)/C(=C\c1cccc(/C=C3/C(=O)Nc4ccc(C(=O)CCC(=O)O)cc43)n1)C(=O)N2 | – | – | – | – | – | – | – | – | – | – | – | – | – | – | – | – | – | 15.5 µM | 30.2 µM | 61.7 µM | –
Cc1cc2c(cc1O)/C(=C\c1cccc(/C=C3/C(=O)Nc4cc(C)c(O)cc43)n1)C(=O)N2 | 70.8 µM | 87.1 µM | 66.1 µM | 85.1 µM | – | > 117 µM | Active | Active | Active | 87.1 µM | – | – | > 117 µM | 67.6 µM | – | 72.4 µM | 75.9 µM | 27.5 µM | – | – | –
O=C1Nc2ccccc2/C1=c1/[nH]c(=O)/c(=C2/C(=O)Nc3ccccc32)[nH]c1=O | 85.1 µM | – | – | 85.1 µM | – | – | – | – | – | – | – | – | – | 83.2 µM | – | – | 97.7 µM | – | 74.1 µM | – | –
O=c1[nH]/c(=C\c2c[nH]c3ccccc23)c(=O)[nH]/c1=C\c1c[nH]c2ccccc12 | 64.6 µM | – | – | 97.7 µM | – | > 117 µM | Active | Active | Active | 55 µM | – | – | > 117 µM | 70.8 µM | – | – | – | – | 64.6 µM | – | Activity [12]: inactive
COc1cc2c(cc1C)NC(=O)/C2=C/c1cccc(/C=C2/C(=O)Nc3cc(C)c(OC)cc32)n1 | 74.1 µM | 93.3 µM | 33.9 µM | 83.2 µM | – | > 117 µM | Active | Active | Active | 79.4 µM | – | – | > 117 µM | 52.5 µM | – | 49 µM | 89.1 µM | 4.37 µM | 89.1 µM | – | CC50 [10]: 91.2 µM; TGI [10]: 60.3 µM
CN(C)c1ccc2c(c1)/C(=C\c1cccc(/C=C3/C(=O)Nc4ccc(N(C)C)cc43)n1)C(=O)N2 | 6.03 µM | 69.2 µM | 3.55 µM | 5.25 µM | 43.7 µM | > 117 µM | Active | Active | Active | 4.37 µM | 60.3 µM | 30.2 µM | > 117 µM | 8.71 µM | – | 6.76 µM | 7.59 µM | 2.34 µM | 4.37 µM | 44.7 µM | TGI [2]: 29.5 µM; Activity [12]: inactive; TGI [8]: 38.9 µM; TGI [10]: 9.55 µM; CC50 [11]: 89.1 µM
COc1ccc2c(c1)/C(=C\c1cccc(/C=C3/C(=O)N(C)c4ccc(OC)cc43)n1)C(=O)N2C | 1.62 µM | – | 2.09 µM | 2.45 µM | 19.1 µM | – | – | – | – | 1.05 µM | 8.91 µM | 3.8 µM | – | 1.51 µM | 20.9 µM | 1.45 µM | 2.57 µM | 38 µM | 3.24 µM | 14.8 µM | CC50 [1]: 63.1 µM; CC50 [3]: 74.1 µM; TGI [7]: 5.25 µM; CC50 [8]: 11.7 µM; TGI [8]: 3.39 µM
O=C1Nc2ccc(C(=O)O)cc2/C1=C\c1cccc(/C=C2/C(=O)Nc3ccc(C(=O)O)cc32)n1 | – | – | – | – | – | > 117 µM | Active | Active | Active | – | – | – | > 117 µM | – | – | – | – | 6.17 µM | 72.4 µM | 87.1 µM | Activity [12]: inactive; CC50 [10]: 34.7 µM; TGI [10]: 21.4 µM
O=C1Nc2ccccc2/C1=C\c1cccc(/C=C2/C(=O)Nc3ccccc32)n1 | 0.49 µM | – | 0.631 µM | 0.813 µM | 3.16 µM | – | – | – | – | 0.302 µM | 4.68 µM | 0.933 µM | – | – | 5.37 µM | 0.282 µM | 0.589 µM | 0.234 µM | 0.575 µM | 1.82 µM | CC50 [1]: 57.5 µM; CC50 [2]: 24.5 µM; TGI [2]: 2.69 µM; CC50 [3]: 22.4 µM; TGI [7]: 1.62 µM; CC50 [8]: 6.46 µM; TGI [8]: 0.776 µM; CC50 [9]: 6.61 µM; TGI [9]: 1.78 µM; TGI [10]: 1.95 µM; CC50 [11]: 7.08 µM
O=C1Nc2ccc(S(=O)(=O)O)cc2/C1=C\c1cccc(/C=C2/C(=O)Nc3ccc(S(=O)(=O)O)cc32)n1 | – | – | – | – | – | – | – | – | – | 95.5 µM | – | – | – | 85.1 µM | – | – | – | 93.3 µM | – | – | –
CN1C(=O)/C(=C/c2cccc(/C=C3/C(=O)N(C)c4ccccc43)n2)c2ccccc21 | 8.91 µM | 33.1 µM | 13.5 µM | 12 µM | 30.2 µM | > 117 µM | Active | Active | Active | 4.9 µM | 43.7 µM | 22.4 µM | > 117 µM | 10 µM | 46.8 µM | 10 µM | 10 µM | 3.09 µM | 7.59 µM | 29.5 µM | Activity [12]: inactive; TGI [7]: 23.4 µM; TGI [8]: 28.2 µM; TGI [9]: 29.5 µM; CC50 [11]: 50.1 µM
